# Data: ChEMBL document CHEMBL1133552, “Synthesis and evaluation of pharmacological and pharmacokinetic properties of 11H-[1,2,4]triazolo[4,5-c][2,3]benzodiazepin-3(2H)-ones” (J Med Chem, 2000)
# How the values were obtained:
# [1] = Relative Lipophilicity measured by reversed-phase high performance thin-layer chromatography (RP-HPTLC); format: physicochemical
# Outline: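 Reversed-phase TLC; plates dried 105 °C, 1 h; mobile phase acetone/water 2:1 (v/v); 1 µL of 3 mg/mL CHCl3 solution spotted; five runs with varied placement; mean Rf converted via Rm = log[(1/Rf) - 1].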
# [2] = Evaluated for anticonvulsant property in DBA/2 mice against Locomotion assessed by Rotarod test (ip administration); format: functional, Mus musculus
# Outline: (§1)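 Rotarod (3-cm diameter, 8 rpm): trained mice in groups of 10 tested 30 min after ip dosing; failure to stay on for 2 min = impairment. TD50 by Litchfield-Wilcoxon, at least 32 animals per value.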
# [3] = Therapeutic index is the ratio between TD50 and ED50 (from the clonic phase of the audiogenic seizures); ND means not detectable
# Outline: (§2)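 Therapeutic index = TD50 (rotarod, ip) divided by ED50 for clonic phase of audiogenic seizures in DBA/2 mice; both by Litchfield-Wilcoxon, at least 32 animals each.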
# [4] = Evaluated for anticonvulsant property in DBA/2 mice against Locomotion assessed by Rotarod test (ip administration); value ranges from 34-77.8; format: functional, Mus musculus; outline: as §1
# [5] = Evaluated for anticonvulsant property in DBA/2 mice against Locomotion assessed by Rotarod test (ip administration); value ranges from 87.3-231; format: functional, Mus musculus; outline: as §1
# [6] = Evaluated for anticonvulsant property in DBA/2 mice against Audiogenic seizures during clonic phase (ip administration); value ranges from 26.0-44.2; format: functional; details: Mus musculus
# Outline: (§3)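 DBA/2 mice, genetically sound-susceptible (8-12 g, 22-25 days old, either sex), groups of 10; drug ip in 50% DMSO/50% saline (0.1 mL/10 g), auditory stimulation 30 min later; latency and incidence of clonic and tonic phases scored; ED50 via Litchfield-Wilcoxon, at least 32 animals per value.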
# Mus musculus = assay: Anticonvulsant activity was determined when tested at 15 min from intraperitoneal administration; format: functional; details: ip, 0.25 h
# [7] = Evaluated for anticonvulsant property in DBA/2 mice against Audiogenic seizures during clonic phase (ip administration); ranges from [39.2-81.1]; format: functional; details: Mus musculus; outline: as §3
# [8] = Evaluated for anticonvulsant property in DBA/2 mice against Audiogenic seizures during tonic phase (ip administration); ranges from [32.5-57.4]; format: functional; details: Mus musculus; outline: as §3
# [9] = Evaluated for anticonvulsant property in DBA/2 mice against Audiogenic seizures during tonic phase (ip administration); value ranges from 41.5-78.8; format: functional; details: Mus musculus; outline: as §3
# [10] = Evaluated for anticonvulsant property in DBA/2 mice against Audiogenic seizures during clonic phase (ip administration); value ranges from 46.0-132; format: functional; details: Mus musculus; outline: as §3
# [11] = Evaluated for anticonvulsant property in DBA/2 mice against Audiogenic seizures during clonic phase (ip administration); value ranges from 10.5-38.2; format: functional; details: Mus musculus; outline: as §3
# [12] = Evaluated for anticonvulsant property in DBA/2 mice against Audiogenic seizures during tonic phase (ip administration); value ranges from 8.04-21.3; format: functional; details: Mus musculus; outline: as §3
# [13] = Evaluated for anticonvulsant property in Swiss mice against PTZ induced seizures; value ranges from 43.8-79.1; format: functional; details: Mus musculus
# Outline: (§4)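 Male Swiss mice given drug ip (50% DMSO/50% saline) 45 min before sc PTZ at CD97 (85 mg/kg); watched 30 min; protection = no clonic spasm lasting at least 5 s; ED50 by Litchfield-Wilcoxon.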
# [14] = Evaluated for anticonvulsant property in Swiss mice against MES induced seizures; value ranges from 26.8-45.8; format: functional; details: Mus musculus
# [15] = Evaluated for anticonvulsant property in DBA/2 mice against Locomotion assessed by Rotarod test (ip administration); value ranges from 59.4-99.3; format: functional, Mus musculus; outline: as §1
# [16] = Therapeutic index is the ratio between TD50 and ED50 (from the clonic phase of the audiogenic seizures); details: read-out: TI; outline: as §2
# [17] = Evaluated for anticonvulsant property in DBA/2 mice against Audiogenic seizures during clonic phase (ip administration); value ranges from 60.3-91.0; format: functional; details: Mus musculus; outline: as §3
# [18] = Evaluated for anticonvulsant property in DBA/2 mice against Audiogenic seizures during tonic phase (ip administration); value ranges from 41.3-82.3; format: functional; details: Mus musculus; outline: as §3
# [19] = Evaluated for anticonvulsant property in Swiss mice against MES induced seizures; value ranges from 62.4 - 92.1; format: functional; details: Mus musculus
# [20] = Evaluated for anticonvulsant property in Swiss mice against PTZ induced seizures; value ranges from 72.2 - 114; format: functional; details: Mus musculus; outline: as §4
# [21] = Evaluated for anticonvulsant property in DBA/2 mice against AMPA induced seizures during clonic phase; value ranges from 13.8-37.2; format: functional; details: Mus musculus
# [22] = Evaluated for anticonvulsant property in DBA/2 mice against AMPA induced seizures during tonic phase; value ranges from 11.4-28.7; format: functional; details: Mus musculus
# [23] = Evaluated for anticonvulsant property in DBA/2 mice against Audiogenic seizures during clonic phase (ip administration); value ranges from 11.8-22.0; format: functional; details: Mus musculus; outline: as §3
# [24] = Evaluated for anticonvulsant property in DBA/2 mice against Audiogenic seizures during tonic phase (ip administration); value ranges from 8.67-11.93; format: functional; details: Mus musculus; outline: as §3
# [25] = Evaluated for anticonvulsant property in DBA/2 mice against audiogenic Seizures after pretreatment with Aniracetam during clonic phase, *p<0.01; value ranges from 20.5-71.9; format: functional; details: Mus musculus
# [26] = Evaluated for anticonvulsant property in DBA/2 mice against audiogenic Seizures after pretreatment with Aniracetam during tonic phase, *p<0.01; value ranges from 12.7-45.5; format: functional; details: Mus musculus
# [27] = Evaluated for anticonvulsant property in DBA/2 mice against Locomotion assessed by Rotarod test (ip administration); value ranges from 46.2-99.8; format: functional, Mus musculus; outline: as §1
# [28] = Evaluated for anticonvulsant property in Swiss mice against MES induced seizures; ranges from [18.6-51.0]; format: functional; details: Mus musculus
# [29] = Evaluated for anticonvulsant property in Swiss mice against PTZ induced seizures; value ranges from 41.5-78.8; format: functional; details: Mus musculus; outline: as §4
# [30] = Evaluated for anticonvulsant property in DBA/2 mice against Locomotion assessed by Rotarod test (ip administration); value ranges from 73.8-206; format: functional, Mus musculus; outline: as §1
# [31] = Evaluated for anticonvulsant property in Swiss mice against PTZ induced seizures; value ranges from 51.8-113; format: functional; details: Mus musculus; outline: as §4
# [32] = Evaluated for anticonvulsant property in Swiss mice against MES induced seizures; ranges from [45.6-80.3]; format: functional; details: Mus musculus
# [33] = Evaluated for anticonvulsant property in DBA/2 mice against Audiogenic seizures during tonic phase (ip administration); value ranges from 15.4-49.4; details: Mus musculus
# [34] = Evaluated for anticonvulsant property in DBA/2 mice against Audiogenic seizures during clonic phase (ip administration); value ranges from 32.5-61.2; details: Mus musculus
# [35] = Evaluated for anticonvulsant property in DBA/2 mice against AMPA induced seizures during clonic phase; value ranges from 27.5-64.3; format: functional; details: Mus musculus
# [36] = Evaluated for anticonvulsant property in DBA/2 mice against AMPA induced seizures during tonic phase; value ranges from 20.6-50.3; format: functional; details: Mus musculus
# [37] = Evaluated for anticonvulsant property in DBA/2 mice against Audiogenic seizures during clonic phase (ip administration); value ranges from 16.3-[…]; format: functional; details: Mus musculus; outline: as §3
# [38] = Evaluated for anticonvulsant property in DBA/2 mice against Audiogenic seizures during tonic phase (ip administration); value ranges from 14.3-31.9; format: functional; details: Mus musculus; outline: as §3
# [39] = Evaluated for anticonvulsant property in DBA/2 mice against audiogenic Seizures after pretreatment with Aniracetam during clonic phase; value ranges from 28.3-91.5; format: functional; details: Mus musculus
# [40] = Evaluated for anticonvulsant property in DBA/2 mice against audiogenic Seizures after pretreatment with Aniracetam during tonic phase, *p<0.01; value ranges from 23.5-62.7; format: functional; details: Mus musculus
# [41] = Evaluated for anticonvulsant property in DBA/2 mice against Locomotion assessed by Rotarod test (ip administration); value ranges from 65.1-126; format: functional, Mus musculus; outline: as §1
# [42] = Evaluated for anticonvulsant property in Swiss mice against MES induced seizures; value ranges from 33.5-56.0; format: functional; details: Mus musculus
# [43] = Evaluated for anticonvulsant property in Swiss mice against PTZ induced seizures; value ranges from 45.6-80.3; format: functional; details: Mus musculus; outline: as §4
structure (smiles),measurement,setting,value
COc1cc2c(cc1OC)C(c1ccc([N+](=O)[O-])cc1)=NNC(=O)C2,Rm,[1],-0.145
same,TD50,[2],>150 µM/kg
same,TI,[3],Not detectable
COc1cc2c(cc1OC)C(c1cccc([N+](=O)[O-])c1)=NNC(=O)C2,Rm,[1],-0.181
same,TD50,[2],>150 µM/kg
same,TI,[3],Not detectable
COc1cc2c(cc1OC)C(c1cccc(N)c1)=NNC(=O)C2,Rm,[1],-0.619
same,TD50,[4],51.5 µM/kg
COc1cc2c(cc1OC)C(c1ccccc1)=NNC(=O)C2,Rm,[1],-0.28
same,TD50,[5],142 µM/kg
same,ED50,[6],33.9 µmol/kg
COc1cc2c(cc1OC)C(c1ccc(N)cc1)=NNC(=O)C2,Rm,[1],-0.647
same,TD50,[2],56.8 µM/kg
same,ED50,Mus musculus,> 50 µmol/kg
COc1cc2c(cc1OC)C(c1cccc([N+](=O)[O-])c1)=Nn1c(O)nnc1C2,Rm,[1],-0.402
same,TD50,[2],>150 µM/kg
same,ED50,[7],56.4 µmol/kg
same,ED50,[8],43.2 µmol/kg
COc1cc2c(cc1OC)C(c1ccc(F)cc1)=NNC(=O)C2,Rm,[1],-0.28
same,ED50,[9],57.2 µmol/kg
same,TD50,[2],>150 µM/kg
same,ED50,[10],78 µmol/kg
COc1cc2c(cc1OC)C(c1cccc(N)c1)=Nn1c(O)nnc1C2,Rm,[1],-0.74
same,ED50,[11],20.1 µmol/kg
same,ED50,[12],13.1 µmol/kg
same,ED50,[13],58.9 µmol/kg
same,ED50,[14],35.1 µmol/kg
same,TD50,[15],76.8 µM/kg
same,selectivity ratio,[16],3.8
COc1cc2c(cc1OC)C(c1ccc([N+](=O)[O-])cc1)=Nn1c(O)nnc1C2,Rm,[1],-0.368
same,TD50,[2],>150 µM/kg
same,ED50,[17],74.1 µmol/kg
same,ED50,[18],58.3 µmol/kg
same,ED50,[19],75.8 µmol/kg
same,ED50,[20],90.7 µmol/kg
COc1cc2c(cc1OC)C(c1ccc(N)cc1)=Nn1c(O)nnc1C2,Rm,[1],-0.837
same,ED50,[21],22.1 µmol/kg
same,ED50,[22],18.1 µmol/kg
same,ED50,[23],16.1 µmol/kg
same,ED50,[24],10.2 µmol/kg
same,ED50,[25],38.4 µmol/kg
same,ED50,[26],24.1 µmol/kg
same,TD50,[27],65.8 µM/kg
same,ED50,[28],30.8 µmol/kg
same,ED50,[29],57.2 µmol/kg
same,ED50,Mus musculus,27.8 µmol/kg
same,selectivity ratio,[16],4
COc1cc2c(cc1OC)C(c1ccccc1)=Nn1c(O)nnc1C2,Rm,[1],-0.508
same,TD50,[30],123 µM/kg
same,ED50,[31],76.5 µmol/kg
same,ED50,[32],60.5 µmol/kg
same,selectivity ratio,[16],2.8
same,ED50,[33],27.5 µmol/kg
same,ED50,[34],44.6 µmol/kg
COc1cc2c(cc1OC)C(c1ccc(F)cc1)=Nn1c(O)nnc1C2,Rm,[1],-0.402
same,ED50,[35],42.1 µmol/kg
same,ED50,[36],32.2 µmol/kg
same,ED50,[37],32.1 µmol/kg
same,ED50,[38],21.8 µmol/kg
same,ED50,[39],50.9 µmol/kg
same,ED50,[40],38.4 µmol/kg
same,TD50,[41],90.6 µM/kg
same,ED50,[42],43.4 µmol/kg
same,ED50,[43],60.5 µmol/kg
same,selectivity ratio,[16],2.8
CC1=NN=C(c2ccc(N)cc2)c2cc3c(cc2C1)OCO3 [GYKI-52466],Rm,[1],-0.368
